Screening results (PubChem BioAssay)
In the library only some 8.9% were active in any assay of this set; here they are far more common.
HSV augment: increases HSV replication in cells. HSV replication augmentation in cells, fold increase. maximum fold increase. hit rate 0.005% among 220,000. AID 1956; in the data active means maximum fold increase above about 1.5; tested in PC3 cells
bCat nuc transl: alters nuclear translocation of beta-catenin in HeLa cells; AID 1665; immunofluorescence imaging; nuclear translocation activity, % at 5 µM; hit rate 0.3% among 190,000;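 active means nuclear translocation activity above 50% at 5 µM, with a well cell count of 50 or more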;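 further: per-cell ratio of nuclear to cytoplasmic median beta-catenin stain intensity; plate controls were DMSO negative control for no effect and GSK-3 inhibitor IX positive control for full effect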
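assay system = human HeLa cells, endogenous beta-catenin | times = compound treatment 24 h, 37°C, 5% CO2 | detection = Anti-beta-catenin immunofluorescence on PFA-fixed, Triton-permeabilized cells, DAPI nuclei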
L major viab: Leishmania major promastigote growth inhibition; Leishmania major promastigotes, resazurin fluorescence viability; inhibition, % at 10 µM; hit rate 9% among 200,000; AID 1063; in the data active means inhibition above about 50%;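 further: promastigotes grown with compound for 44 hours at 28 °C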
MT stabilize HCS: microtubule stabilization, imaging screen. HeLa tubulin immunostaining HCS, 24 h; share of cells brighter than vehicle mean+2SD. % tubulin-high responders, % at 10 µM. hit rate 0.83% among 200,000. AID 2205;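 active means plate Z-score above 3 for both tubulin-high and condensed-nucleus cell shares, with cell loss under 80%, at 10 µM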;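 further: anti alpha tubulin signal scored within the nucleus-defined area of each cell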
Dynein transport: blocks dynein driven cargo transport along microtubules; 3617.4 mouse cells, GR-EGFP nuclear translocation imaging; test concentration mostly 20 µM; stimulated with dexamethasone, 1 µM; hits give low values; z-score, hits read low; hit rate 0.47% among 220,000; AID 1381;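 active means plate z-score of nuclear minus cytoplasmic receptor signal below a set negative limit, without overly bright fluorescence or cell loss, cut at about -3.5 in these data, passing the limit was not always enough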;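 further: z-score of nuclear minus cytoplasmic ring GR-EGFP intensity difference per well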
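Buffer or medium: tet-free, stripped-serum medium; Also added: dexamethasone, 1.0 µM final; Technique: high-content fluorescence imaging after fixation; Times: 48 h induction, 1 h compound, 30 min dex at 37 °C; Read-out: per-cell GR-EGFP intensity, nucleus versus surrounding cytoplasmic ring, well-averaged.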
Active calls of the source: *.

Results for CCOc1cc(/C=N/Nc2nc(N3CCCCC3)nc(N3CCCCC3)n2)ccc1OC(=O)c1ccco1 ?
HSV augment: inactive; L major viab: 57.8*; MT stabilize HCS: 1.4; Dynein transport: -0.164

How did COCCn1c(=NC(=O)CSC(C)=O)sc2cc(F)ccc21 do in these assays?
HSV augment: inactive; bCat nuc transl: -1.4; L major viab: -1.0; MT stabilize HCS: 1.0; Dynein transport: -0.825

What do the screens show for `CCOC(=O)C(=NCCCN(C)C)NNc1ccc(Br)cc1`?
HSV augment: inactive; bCat nuc transl: 1.6; L major viab: 66.7*; MT stabilize HCS: 2.9; Dynein transport: -0.293

What do the screens show for `CC(C)CNC(=O)c1ccccc1NC(=O)/C=C/c1cccc([N+](=O)[O-])c1`?
HSV augment: inactive; bCat nuc transl: -0.4; L major viab: 52.6*; MT stabilize HCS: 1.4; Dynein transport: 0.215

Results for Clc1ccc(-c2nc3ccccn3c2CN2CCOCC2)cc1 ?
HSV augment: inactive; bCat nuc transl: -3.1; L major viab: 35.4; MT stabilize HCS: 1.0; Dynein transport: -0.144

What do the screens show for `CCCN(CCC)CCCNC(=O)c1cc2c(=O)n(C)c3ccccc3c2n1C`?
HSV augment: inactive; bCat nuc transl: -0.1; L major viab: 51.2*; MT stabilize HCS: 1.7; Dynein transport: 0.786

How did Cc1ccc2nc(SCC(=O)Nc3cccc([N+](=O)[O-])c3)[nH]c2c1 do in these assays?
HSV augment: inactive; L major viab: 24.4; MT stabilize HCS: 1.3; Dynein transport: -0.0834

How did Cc1cc(C)c(C(=O)COC(=O)CCNS(=O)(=O)c2c(Cl)cccc2Cl)cc1C do in these assays?
HSV augment: inactive; L major viab: 73.5*; MT stabilize HCS: 1.5; Dynein transport: 0.745

What do the screens show for `CC(C)C(=O)Nc1ccc(C(=O)N/N=C/c2cc(Br)cc(Br)c2O)cc1`?
HSV augment: inactive; bCat nuc transl: 1.9; L major viab: 88.9*; MT stabilize HCS: 2.6; Dynein transport: 1.36

What do the screens show for `CNC(=S)N1N=C(c2ccc(OC)cc2)CC1c1ccc(N(C)C)cc1` (centres undefined)?
HSV augment: inactive; bCat nuc transl: 0.1; L major viab: 4.8; MT stabilize HCS: 0.7; Dynein transport: 0.108

Results for COc1ccc(-n2cc(-c3ccccc3)c3c(NN4CCOCC4)ncnc32)cc1 ?
HSV augment: inactive; bCat nuc transl: 0.1; L major viab: 38.6; MT stabilize HCS: 2.1; Dynein transport: -0.381

Results for Cc1ccc(/C=N/NC(=O)c2ccccc2OCc2ccc(F)cc2)o1 ?
HSV augment: inactive; bCat nuc transl: -1.5; L major viab: 9.4; MT stabilize HCS: 2.6; Dynein transport: 0.0601

Results for Cc1ccnc(NC(=O)c2cccc(NS(=O)(=O)c3ccccc3C)c2)c1 ?
HSV augment: inactive; bCat nuc transl: -0.7; L major viab: 91.1*; MT stabilize HCS: 1.9; Dynein transport: -0.668

Results for COc1ccc(NCc2ccc([N+](=O)[O-])s2)c(OC)c1 ?
HSV augment: inactive; bCat nuc transl: 2.4; L major viab: 98.0*; MT stabilize HCS: 4.0; Dynein transport: -0.523

What do the screens show for `O=C(Cn1cnc([N+](=O)[O-])n1)N/N=C/c1cccc2ccccc12`?
HSV augment: inactive; bCat nuc transl: 4.3; L major viab: 90.7*; MT stabilize HCS: 4.1; Dynein transport: -1.1

How did CCOc1ccc(NCc2nc3ccccc3n2CCOc2ccccc2)cc1 do in these assays?
HSV augment: inactive; bCat nuc transl: 5.3; L major viab: 72.3*; MT stabilize HCS: 4.5; Dynein transport: 2.26

How did Cc1cc(C(=O)Nc2c(C)nn(Cc3ccc(Cl)cc3)c2C)no1 do in these assays?
HSV augment: inactive; bCat nuc transl: -2.3; L major viab: -4.4; MT stabilize HCS: 1.6; Dynein transport: 0.931

Results for CCOC(=O)C1CCN(Cc2cnc(Oc3ccc(C(C)(C)C)cc3)s2)CC1 ?
HSV augment: inactive; bCat nuc transl: 0.9; L major viab: 90.8*; MT stabilize HCS: 0.7; Dynein transport: 0.744

How did Cc1ccc2nc(SC(C(=O)c3ccccc3)c3ccccc3)nc(C)c2c1 (centres undefined) do in these assays?
HSV augment: inactive; bCat nuc transl: 5.4; L major viab: 91.6*; MT stabilize HCS: 2.4; Dynein transport: -0.0552

Results for Cc1ccc(S(=O)(=O)N2CCC(C(=O)NNC(=O)c3cccnc3)CC2)cc1 ?
HSV augment: inactive; bCat nuc transl: 2.4; L major viab: -4.7; MT stabilize HCS: 4.3; Dynein transport: -0.742

Results for CC(/C=C\c1ccccc1)=C/C(=O)O ?
HSV augment: inactive; bCat nuc transl: 0.0; Dynein transport: 1.6

Results for CCCn1c(=N)n(CC(O)COc2cccc(C)c2)c2ccccc21 (centres undefined) ?
HSV augment: inactive; L major viab: 95.6*; MT stabilize HCS: 3.0; Dynein transport: -1.56

Results for Brc1ccc(OCc2nc(-c3ccccn3)n[nH]2)cc1 ?
HSV augment: inactive; L major viab: -8.1; MT stabilize HCS: 2.3; Dynein transport: 0.543

Results for CC(OC(=O)c1ccccc1NS(=O)(=O)c1cccc(N)c1)C(=O)N(C)Cc1ccccc1 (centres undefined) ?
HSV augment: inactive; bCat nuc transl: 0.1; L major viab: 81.5*; MT stabilize HCS: 2.3; Dynein transport: -0.0481

Results for Cn1cc(CN2CCC(O)CC2)c(-c2ccc(Oc3ccccc3)cc2)n1 ?
HSV augment: inactive; bCat nuc transl: 2.9; L major viab: 81.0*; MT stabilize HCS: 4.0; Dynein transport: 1.14

Results for Cc1cccc(NCCC(=O)c2ccc([N+](=O)[O-])cc2)c1C ?
HSV augment: inactive; bCat nuc transl: -0.6; L major viab: 93.1*; MT stabilize HCS: 4.6; Dynein transport: 0.378

What do the screens show for `O=C(NCC(c1ccc(F)cc1)N1CCOCC1)c1ccccc1F` (centres undefined)?
HSV augment: inactive; bCat nuc transl: 1.2; Dynein transport: -0.387

What do the screens show for `O=C(c1ccc(S(=O)(=O)N2CCCC2)cc1)N1CCC(CN2C(=O)c3cccc4cccc(c34)C2=O)CC1`?
HSV augment: inactive; bCat nuc transl: 1.1; Dynein transport: 3.11

Results for CN1CCN(C2=C(Cl)C(=O)N(c3cccc(Cl)c3)C2=O)CC1 ?
HSV augment: inactive; bCat nuc transl: -3.9; L major viab: -0.5; MT stabilize HCS: 1.1; Dynein transport: -0.782

How did O=C(N/N=C/c1ccncc1)c1ccccc1OCc1ccc(Br)cc1 do in these assays?
HSV augment: inactive; bCat nuc transl: -4.5; L major viab: 99.8*; MT stabilize HCS: 1.1; Dynein transport: -0.029

What do the screens show for `CCOc1ccccc1C1C2=C(COC2=O)Nc2cc3c(cc21)OCO3` (centres undefined)?
HSV augment: inactive; bCat nuc transl: 1.5; L major viab: 21.1; MT stabilize HCS: 7.2; Dynein transport: -0.839

What do the screens show for `CSc1ccc(CNc2ccc(Cl)cc2)cc1`?
HSV augment: inactive; bCat nuc transl: 1.5; L major viab: 99.9*; MT stabilize HCS: 3.0; Dynein transport: 1.32

How did Cc1ccc(S(=O)(=O)Oc2ccccc2/C=N/N=C(N)N)cc1 do in these assays?
HSV augment: inactive; bCat nuc transl: -0.2; L major viab: 73.9*; MT stabilize HCS: 1.8; Dynein transport: -0.143
